Assay results published in ChEMBL document CHEMBL1146096, “Slow-binding human serine racemase inhibitors from high-throughput screening of combinatorial libraries” (J Med Chem, 2006).
Where a SMILES comes first, the peptide text is derived from it. [ ]: non-standard residue; d: D form. The star is where a group is joined. Phe(4-CN) = N#Cc1ccc(C[C@H](N)C(=O)O)cc1; Hydrocinnamoyl = O=C(CCc1ccccc1)*; hPhe = N[C@@H](CCc1ccccc1)C(=O)O; 2Thi = N[C@@H](Cc1cccs1)C(=O)O; Orn = NCCC[C@H](N)C(=O)O

Target: T1, Serine racemase (Homo sapiens) (UniProt Q9GZT4)
T1 sequence (whole entry): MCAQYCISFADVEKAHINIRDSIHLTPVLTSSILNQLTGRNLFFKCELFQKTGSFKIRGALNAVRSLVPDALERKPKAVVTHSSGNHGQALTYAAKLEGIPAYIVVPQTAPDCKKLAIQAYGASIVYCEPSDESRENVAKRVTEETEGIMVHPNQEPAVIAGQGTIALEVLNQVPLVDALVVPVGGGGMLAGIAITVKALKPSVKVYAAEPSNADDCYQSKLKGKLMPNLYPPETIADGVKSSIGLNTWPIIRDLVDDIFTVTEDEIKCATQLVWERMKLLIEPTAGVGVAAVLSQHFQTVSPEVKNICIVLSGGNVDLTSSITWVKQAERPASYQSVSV
Experiment: Inhibition of human serine racemase at 2 mM
Outline: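 Recombinant His-tagged hSR (E. coli, Ni-NTA). Inhibitor tested at 2 mM in a DAAO/LDH-coupled assay of total racemization plus elimination, with the NADH decrease followed at 340 nm. Buffer: 200 mM TEA·HCl, 150 mM KCl, 50 µM PLP, 5 mM MgCl2, 2.5 mM ATP, 10 mM DTT. L-serine substrate. Reported as percent decrease in activity.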

Compound | inhibition
CC[C@@H](C)[C@H](NC(=O)[C@H](Cc1c[nH]cn1)NC(=O)CCc1ccccc1)C(N)=O | 74%
CCC(C)C[C@H](NC(=O)CCc1ccccc1)C(=O)N[C@@H](Cc1c[nH]cn1)C(N)=O (stereo partly specified) | 54%
CC[C@@H](C)[C@H](NC(=O)[C@H](CO)NC(=O)/C=C/c1cccnc1)C(N)=O | 10%
CC[C@@H](C)[C@H](NC(=O)[C@H](Cc1c[nH]cn1)NC(=O)CCc1ccccc1)C(=O)NCCOCCOCNC(=O)CCC(N)=O | 0%
CSCC[C@H](NC(=O)N1C(=O)OC[C@@H]1c1ccccc1)C(=O)N[C@@H](CCC(=O)O)C(N)=O | 8%
N#Cc1ccc(C[C@H](NC(=O)c2ccc(-c3ccccc3)cc2)C(=O)NC2(C(N)=O)CCC(O)CC2)cc1 (stereo partly specified) | 0%
NC(=O)[C@H](Cc1cccc(C(=O)c2ccccc2)c1)NC(=O)[C@H](Cc1ccccc1)NC(=O)COCC(=O)O | 4%
NC(=O)C[C@H](NC(=O)CCc1ccccc1)C(=O)N[C@@H](Cc1c[nH]cn1)C(N)=O (Hydrocinnamoyl-Asn-His-NH2) | 42%
CC(C)C[C@H](NC(=O)[C@H](Cc1c[nH]cn1)NC(=O)CCc1ccccc1)C(N)=O (Hydrocinnamoyl-His-Leu-NH2) | 57%
NCCCC[C@H](NC(=O)[C@H](Cc1c[nH]cn1)NC(=O)CCc1ccccc1)C(N)=O (Hydrocinnamoyl-His-Lys-NH2) | 40%
NC(=O)[C@H](Cc1cccs1)NC(=O)[C@H](Cc1c[nH]cn1)NC(=O)CCc1ccccc1 (Hydrocinnamoyl-His-[2Thi]-NH2) | 68%
NCCC[C@H](NC(=O)[C@H](Cc1c[nH]cn1)NC(=O)CCc1ccccc1)C(N)=O (Hydrocinnamoyl-His-[Orn]-NH2) | 49%
NC(=O)[C@H](CCc1ccccc1)NC(=O)[C@H](Cc1c[nH]cn1)NC(=O)CCc1ccccc1 (Hydrocinnamoyl-His-[hPhe]-NH2) | 70%
N#Cc1ccc(C[C@H](NC(=O)CCc2ccccc2)C(=O)N[C@@H](Cc2c[nH]cn2)C(N)=O)cc1 (Hydrocinnamoyl-[Phe(4-CN)]-His-NH2) | 72%

Target: T2, Serine racemase (Homo sapiens, UniProt Q9GZT4)
T2 sequence (Q9GZT4 whole entry): T1 sequence (whole entry)
Experiment: Inhibition of human serine racemase
Outline: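 His-tagged hSR expressed in E. coli BL21 and Ni-NTA purified. Combined racemization plus elimination rate coupled via DAAO and LDH; NADH decrease read at 340 nm. Mix: 200 mM TEA·HCl, 150 mM KCl, 50 µM PLP, 5 mM MgCl2, 2.5 mM ATP, 10 mM DTT, 0.3 mM NADH. Varied L-serine against fixed inhibitor levels (0–2 mM), 40 min preincubation. KI obtained by global fit of data.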

Compound | Ki
CC[C@@H](C)[C@H](NC(=O)[C@H](Cc1c[nH]cn1)NC(=O)CCc1ccccc1)C(N)=O | 610 µM
NC(=O)[C@H](CCc1ccccc1)NC(=O)[C@H](Cc1cnc[nH]1)NC(=O)CCc1ccccc1 (Hydrocinnamoyl-His-[hPhe]-NH2) | 320 µM
